Source: ChEMBL document CHEMBL4513216, “Probing the Open Global Health Chemical Diversity Library for Multistage-Active Starting Points for Next-Generation Antimalarials” (ACS Infect Dis, 2020)

Assay: Toxicity liver stage against HepG2, at 10uM
Type: cell-based
Parameters: test concentration 10 uM, cell line HepG2-A16-CD81EGFP
Conditions: human, HepG2-A16-CD81EGFP cells; read-out: INHIBITION
Outline: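 Uninfected HepG2-A16-CD81EGFP cells, 3 × 10^3 per well, 1536-well, plated on prespotted compound at 10 μM final, parasite-free screening media added to match infected plates; puromycin 10 μM positive, DMSO 0.5% negative; run in parallel with 48 h PbLuc assay at 37 °C, 5% CO2; viability by CellTiter-Glo luminescence, normalized to controls.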

SMILES | cytotoxicity at 10 µM [%]
O=C(NC[C@H]1OC[C@@H](NC2COC2)[C@@H]1O)c1cccs1 | 0.0331
CC(C)N1C[C@@H](F)[C@@H](OCc2nc3ncccc3[nH]2)C1 | 5.47
CN1CC=C(c2noc(CCC(=O)N3CCc4ccccc43)n2)CC1 | 7.22
Cc1nc(NC(=O)CN2C(=O)c3ccccc3NC2C(C)C)sc1C (centres undefined) | 0.585
C[C@@H](O)CNc1c(NCc2ccco2)c(=O)c1=O | -7.58
Cn1ccc2c(C(=O)NC3CN4CCC3CC4)cccc21 (centres undefined) | -46.8
O=C1CSC(c2ccccc2)c2c(n(C3CCOCC3)[nH]c2=O)N1 (centres undefined) | -4.69
Cc1ccnc(OC[C@]23COC[C@H]2CN(C(=O)c2cnccn2)C3)n1 | -7.1
O=C(N1CCCC1)N1Cc2nccn2CC(Cn2ncccc2=O)C1 (centres undefined) | 3.39
Cc1occc1C(=O)N1C[C@@H](C(=O)NCc2ccco2)C[C@H]2OCC[C@H]21 | 1.08
O=C(O)c1nc(SCc2ccccc2)ncc1Br | 0.231
COc1ccc(C2SCC(=O)Nc3n[nH]cc32)c(OC)c1OC (centres undefined) | 4.68
CCOc1cc(=O)n2c(c1C(=O)OCc1ccc(C)cc1)CCCC2 | 3.11
COC(=O)c1cc2c(OC)c(OC)c(OC)cc2[nH]1 | -0.555
Cn1c(=O)[nH]c(=O)n2c(CC(=O)Nc3ccccc3)cnc12 | 5.81
O=C(c1cc2c(s1)CCC2)N1CCC(c2ccncc2)CC1 | 39.7
CNc1ccc(CC2CCCN(C(=O)c3cnccn3)C2)nn1 (centres undefined) | -9.27
CNc1ncccc1CN1CCCCC1c1ccnc(N)n1 (centres undefined) | -12.3
Cc1ncccc1Oc1nccnc1C1CCN(S(C)(=O)=O)CC1 | -7.88
CC(C)(C)CN1CCCC12Cc1ccccc1CNC2=O (centres undefined) | 22.1
CCn1cnnc1CNC(=O)NC(c1ccc(OC)cc1)C1CC1 (centres undefined) | 1.77
CC(C)N(C)CCCNC(=O)c1cnn(C(C)(C)C)c1C(F)(F)F | 7.25

SMILES | cytotoxicity at 10 µM [%]
Cc1nc(CN2CCCN(CC(=O)N(C)C(C)(C)C#N)CC2)no1 | 9.5
N#Cc1cc(Cl)ccc1N1CCOC(C(N)=O)C1 (centres undefined) | 11.7
Cn1nc(C(C)(C)C)cc1NC(=O)CSc1nnc[nH]1 | 0.353
CC1CN(C)CCN1C(=O)Cc1cc(Cl)c2c(c1)OCCO2 (centres undefined) | -3.47
CN(C)CCOc1ccc(N(C)S(=O)(=O)c2cnn(C)c2)cc1 | -13.3
CCNc1cc2c(nn1)CCN(C(=O)c1cc3c(s1)CCOC3)C2 | -8.51
Cc1cnn(C2CN(CC(O)COCc3ccc4c(c3)OCO4)C2)c1 (centres undefined) | -5.41
CCN(C)S(=O)(=O)N1CCCC1CC(=O)c1cccs1 (centres undefined) | -29
C=C(C)CN1CCC(NC(=O)Nc2cc(C(N)=O)ccc2OC)CC1 | 10.8
COCCCC(=O)NC1(c2cccc(Br)c2)CC1 | 2.11
COc1cccc(OCC(=O)NS(=O)(=O)c2cc(F)ccc2F)c1 | 7.53
CC(C)c1nnc(NC(=O)NC2CCOc3ccccc32)s1 (centres undefined) | 18.1
CC(c1cccc(O)c1)N(C)S(=O)(=O)c1cccnc1 (centres undefined) | 9.46
O=C(c1ncoc1C1CCCO1)N1CC2(CCCC2)c2ccccc21 (centres undefined) | 3.13
COC(=O)NCC(=O)NCC1(c2c(F)cccc2F)CCCC1 | -3.56
CCCn1nnnc1COc1ccc(C(=O)OC)cc1 | -5.58
c1cnnc(NCC2CN(CCn3cncn3)CCO2)c1 (centres undefined) | -3.16
Cc1cnn(CCNCCCOc2ccc3c(c2)OCO3)c1 | -3.6
Cc1ccc(NC(=O)CCC2CC2)cc1N1CCOC1=O | 3.86
CC(C)COC(C)C(=O)NCc1ccccc1Cn1ccnc1 (centres undefined) | 4.9
O=C(NCCNCC1CNc2ccnn2C1)c1ccc(F)cc1 (centres undefined) | -8.75
CCc1ccc(CN2CCC3(CC(C(=O)NCC(C)C)=NO3)C2)o1 (centres undefined) | 6.46

SMILES | cytotoxicity at 10 µM [%]
O=c1ccc2c([nH]1)CCC(NS(=O)(=O)C1CC1)C2 (centres undefined) | 3.66
Cc1cc(C(=O)N2CCn3cc(CN4CCN(C)CC4)nc3C2)no1 | -74.7
CN1CCN(Cc2cnc3n2CCN(C(=O)c2ccnnc2)C3)CC1 | -81.1
CCn1cc2c(n1)C(COC)CN(C(=O)c1ccccn1)C2 (centres undefined) | 2.61
COc1cccc(OC)c1-c1ccnc2cc(CC(=O)N(C)C)nn12 | -8.86
CCc1nn(C)c(Cl)c1CN(CCOC)Cc1cnn(C)c1 | -6.5
Cn1c(Cn2ccnc2)nnc1C1CCCN(Cc2ccncc2)C1 (centres undefined) | 12.1
Cc1cc(Cl)ccc1C(=O)N[C@H]1CN(S(C)(=O)=O)C[C@@H]1C1CC1 | 8.9
O=C1CN(Cc2cn(CC3CCN(C4CCSCC4)CC3)nn2)CCN1 | -48.2
CC(C)=CCN1CCN(C(=O)c2snnc2C)[C@H]2CS(=O)(=O)C[C@H]21 | -0.987
COC1CCN(S(=O)(=O)N2CCC3(CCCNC3=O)C2)CC1 (centres undefined) | 1.1
COc1ccc(-c2cccc(-c3ccn(CCCN(C)C)n3)c2)nn1 | -1.01
Cc1cc(CN(C)CC2(O)CCCN(CCC3CCCCC3)C2=O)no1 (centres undefined) | -14.4
CCCc1nccn1-c1ccncc1 | 17.3
O=C(O)[C@@H]1CN(Cc2ccc3nsnc3c2)C[C@H]1c1cccnc1 | 4.46
O=C(C1CC1)N1C[C@H]2CNC[C@@]2(C(=O)NCCCc2ccccc2)C1 | -0.371
CN(C)C[C@H]1CC[C@@H](Cc2ccc3c(cnn3C)c2)O1 | -1.07
CCc1cn[nH]c1C1CCCN(C(=O)c2cc(C(C)C)on2)C1 (centres undefined) | -8.6
COC(=O)c1ccn(CC(=O)Nc2nn(CC3CC3)c3ccccc23)n1 | 4.95
Cc1nc2c(c(N3CCN(c4ncccc4C(N)=O)CC3)n1)CCNC2 | -4.69
CN1CC=C(CCN(C)C(=O)CCc2ccccc2)CC1 | -5.84
CCn1c(C2CCN(C(=O)c3cc(C4CC4)on3)CC2)nn(C)c1=O | -5.82

SMILES | cytotoxicity at 10 µM [%]
CSCCC(O)C(=O)N1CCCN(Cc2ccc(F)cc2)CC1 (centres undefined) | 5.14
CN1CC2(CCN(C(=O)c3ccc4c(=O)n(C)cnc4c3)CC2)CC1=O | 5.58
Cc1ccccc1-c1noc(-c2ccc(NCC3COCCO3)nc2)n1 (centres undefined) | 3.41
CCCc1cncnc1N1CCCC2(CCC(=O)N(C3CCCC3)C2)C1 (centres undefined) | 0.887
O[C@@]1(CN2CCN(Cc3ccncc3)CC2)CCCN2CCCC[C@@H]21 | 8.91
CCN(CC1CCOCC1)C(=O)CCNC(=O)c1ccccc1F | -43.1
Cc1nn(CCO)cc1CN1CCC(C(C)N2CCCC2)CC1 (centres undefined) | -1.04
Cc1cc(Cl)ccc1C(=O)N1C[C@H](C2CC2)[C@@H](N)C1 | -46.6
CC(Cn1cncn1)NCc1n[nH]c2c1CCCCC2 (centres undefined) | -4.39
Cc1nn(C)c(C)c1CCC(=O)NCc1csc(N2CCCC2)n1 | -4.55
Cc1nccn1Cc1nnc(C2CCCN(Cc3ccncc3)C2)n1C (centres undefined) | -1.63
Cc1nnsc1C(=O)N1CCC2(CC1)c1nc[nH]c1CCN2CC(C)C | 26.3
Cc1nn(-c2ccccc2)c2c1C(c1ccc(C(=O)O)cc1)CC(=O)N2 (centres undefined) | 10.6
CCc1nccn1C1CCCN(C(=O)CCOCC(F)(F)F)C1 (centres undefined) | -9.39
COc1cc(CNC(=O)c2c(C)noc2C)ccn1 | -8.83
CC(C)c1ccc(OCCC(=O)N2CCC(C(N)=O)CC2)cc1 | -11.5
COc1c(C)cnc(CN2CCC(C(=O)N(C)C)CC2)c1C | -12.6
CCc1nc2n(n1)CC(NCc1ccnc(-c3ccccc3)n1)CC2 (centres undefined) | -8.3
Cc1nc(-c2nnc[nH]2)sc1C(=O)N(Cc1cccnc1)C1CC1 | -5.79
Cc1ccc(C(=O)N2CCN(CCc3cccs3)CC2)c(=O)[nH]1 | -3.94
c1ccc(-c2nc(CN3CCCC3Cn3cncn3)cs2)cc1 (centres undefined) | -14
CCN1CCN(C2CCN(Cc3c(C)noc3C)CC2)C1=O | -7.85

SMILES | cytotoxicity at 10 µM [%]
c1ccc(-c2nnc(CNCCn3cccn3)o2)cc1 | -10.7
O=C(NCCN1CCOCC1)NCC(O)c1cccc(F)c1 (centres undefined) | -9.24
O=C(NCCn1ccnc1)N1CCN(c2nccs2)CC1 | -3.68
CCOc1ncccc1C(=O)N1CCCC1c1c(C)nn(C)c1OC (centres undefined) | -13
CN(C)c1ncc(CN2CCC(O)(c3ccccc3F)CC2)cn1 | 2.4
CCCSc1ncc(CN(C)CCN2CCCCC2)cn1 | -1.39
Cn1ccnc1C(=O)N1CCC2(CC1)CC(Oc1cccnc1)CO2 (centres undefined) | 3.04
Cc1nc(CN2CCN(C)C(=O)C23CCN(C(C)C)CC3)cs1 | 2.33
CC1CCN(C(=O)C2(Cc3cc(C4CCOC4)no3)CCNCC2)CC1 (centres undefined) | -3.04
CCN(CC)S(=O)(=O)N1CCc2nc(C3CCNCC3)ncc2C1 | -5.66
O=C(NCC1CCOCC1)[C@H]1C[C@@H]2CCN(Cc3ccccc3)C[C@H]2O1 | 1.03
Cc1cccc(N2CCOCC3(C2)CN(c2ccoc2)C(=O)CO3)n1 (centres undefined) | 4.39
c1ccc(CN2CCC3(CC2)CCN(Cc2cccnc2)C3)nc1 | -78.6
O=C1[C@H]2CN(Cc3nccs3)C[C@H]2CN1c1ccsc1 | 3.06
COc1cc(N2C[C@H]3CCC[C@@H](CN(C)C)[C@H]3C2)ncn1 | -78.3
CNC(=O)c1cc2c(nc1NCC1CC1)CCN(c1ccncn1)CC2 | 3.17
c1ccc(O[C@@H]2CO[C@@]3(CCCN(CC4CCOCC4)C3)C2)nc1 | -82.6
O=C1CO[C@@H]2CN(Cc3nccs3)C[C@H]2N1Cc1ccncc1 | -66.6
O=C(NC1CCCC1)[C@@H]1CN(Cc2nccs2)C[C@H]2OCC[C@H]21 | 4.91
COc1ccc(CN2C[C@@H]3OCCN(c4ncccn4)[C@@H]3C2)cc1 | 4.71
FC(F)(F)CCc1ccnc(NC2CCC(n3cnnc3)CC2)n1 (centres undefined) | -6.71
